Measurements from ChEMBL document CHEMBL1144746, “Structural simplification of bioactive natural products with multicomponent synthesis. 2. antiproliferative and antitubulin activities of pyrano[3,2-c]pyridones and pyrano[3,2-c]quinolones” (2008).
Calls of active or inactive are those of the source. The rule behind the calls is not given here.

Legend:
HeLa = assay: Antiproliferative activity against human HeLa cells assessed as cell viability after 48 hrs by MTT assay; type: functional
How it was run: (§1)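 Cells plated at 2 × 10^4 cells/mL and allowed to adhere for 24 h, then exposed to compounds for 48 h. MTT reagent (5 mg/mL stock) added for 2 h, formazan dissolved in DMSO, OD read at 490 nm.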

MCF7 = assay: Antiproliferative activity against human MCF7 cells assessed as cell viability after 48 hrs by MTT assay; type: functional; conditions: MCF7, 48 h; how it was run: as §1
Jurkat [1] = assay: Induction of apoptosis in human Jurkat cells at 5 uM by annexin V/propidium iodide assay; type: functional, cell-based
How it was run: (§2)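 Jurkat cells at 2 × 10^5 cells/mL exposed to compounds, with DMSO control. Exposure was 5 μM for 36 h, 1 μM for 12–60 h, or 48 h across a range of doses. Cells stained with Annexin-V-FITC/propidium iodide in HHB with CaCl2 for 20 min at 37 °C. Flow cytometry gives % Annexin-V-positive cells; four replicates, experiment repeated twice.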

Bos taurus [2] = organism: Bos taurus; assay: Inhibition of bovine tubulin polymerization at 25 uM
How it was run: (§3)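 Purified bovine tubulin incubated at 37 °C in buffer with 10% glycerol and 1 mM GTP, each agent in a separate run against a 0.05% DMSO control. Polymerization followed kinetically by fluorescence increase on a plate reader.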

Bos taurus [3] = organism: Bos taurus; assay: Induction of bovine tubulin polymerization at 3 uM relative to control; how it was run: as §3
Jurkat [4] = assay: Induction of apoptosis in human Jurkat cells assessed as oligonucleosomal DNA fragments at 0.4 uM after 36 hrs by DNA laddering assay; type: functional, cell-based
How it was run: (§4)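 About 1 × 10^6 Jurkat cells treated for 36 h. Cells lysed in Tris-HCl pH 8/EDTA/0.5% SDS/proteinase K at 55 °C for 60 min, then RNase at 55 °C for 60 min. Cleared lysate run on a 1.5% agarose gel with ethidium bromide at 80 V for about 1 h and viewed under UV.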

Jurkat [5] = assay: Induction of apoptosis in human Jurkat cells assessed as morphological changes after 2 hrs by light microscopy; type: functional, cell-based
How it was run: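 Jurkat cells exposed to compound at 1 μM for 2 h, with 0.1% DMSO as control. Finger-like extensions and shriveling scored by light microscopy.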

Jurkat [6] = assay: Induction of apoptosis in human Jurkat cells assessed as oligonucleosomal DNA fragments at 1.5 uM after 36 hrs by DNA laddering assay; type: functional, cell-based; how it was run: as §4
Jurkat [7] = assay: Cell cycle arrest in human Jurkat cells assessed as accumulation at G0/G1 phase at 1 uM after 24 hrs by flow cytometry; type: functional
How it was run: (§5)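 Cells stained with Vybrant DyeCycle Orange in HHB (1 μL dye per mL) for 30 min at 37 °C in the dark, then analysed by flow cytometry. % relative DNA content ± SD, two independent experiments each in triplicate.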

Jurkat [8] = assay: Cell cycle arrest in human Jurkat cells assessed as accumulation at S phase at 1 uM after 24 hrs by flow cytometry; type: functional; how it was run: as §5
Jurkat [9] = assay: Cell cycle arrest in human Jurkat cells assessed as accumulation at G2/M phase at 1 uM after 24 hrs by flow cytometry; type: functional; how it was run: as §5
Jurkat [10] = assay: Induction of apoptosis in human Jurkat cells by annexin V/propidium iodide assay; type: functional, cell-based; conditions: TDE = time-dependent effect; how it was run: as §2
Jurkat [11] = assay: Induction of apoptosis in human Jurkat cells at 100 nM by annexin V/propidium iodide assay

Compound	GI50 (HeLa)	GI50 (MCF7)	other results
COc1cc(C2C(C#N)=C(N)Oc3c2c(=O)n(C)c2ccccc32)cc(Br)c1OC(C)=O (stereo not given)	180 nM	25 nM	–
Cn1c(=O)c2c(c3ccccc31)OC(N)=C(C#N)C2c1ccc(Cl)c(Cl)c1 (stereo not given)	300 nM	2500 nM	–
Cn1c(=O)c2c(c3ccccc31)OC(N)=C(C#N)C2c1cccc(Br)c1 (stereo not given)	740 nM	3 nM	–
COc1cc(C2C(C#N)=C(N)Oc3cc(C)n(C)c(=O)c32)cc(Br)c1O (stereo not given)	2700 nM	–	Activity (Jurkat [1]): Active
Cc1cc2c(c(=O)n1C)C(c1cccc([N+](=O)[O-])c1)C(C#N)=C(N)O2 (stereo not given)	35000 nM	–	–
COc1cc(C2C(C#N)=C(N)Oc3cc(C)n(C)c(=O)c32)cc(Br)c1OC(C)=O (stereo not given)	3500 nM	–	Activity (Jurkat [1]): Active
Cc1cc2c(c(=O)n1C)C(c1cccc(Br)c1)C(C#N)=C(N)O2 (stereo not given)	6500 nM	–	Activity (Jurkat [1]): Active
Cc1cc2c(c(=O)o1)C(c1cccc(Br)c1)C(C#N)=C(N)O2 (stereo not given)	> 100000 nM	–	–
Cc1ccc(C2C(C#N)=C(N)Oc3c2c(=O)n(C)c2ccccc32)o1 (stereo not given)	3900 nM	5100 nM	–
Cn1c(=O)c2c(c3ccccc31)OC(N)=C(C#N)C2c1c(Cl)cccc1Cl (stereo not given)	> 50000 nM	36000 nM	–
Cc1cc2c(c(=O)n1C)C(c1ccc(F)c(Br)c1)C(C#N)=C(N)O2 (stereo not given)	6400 nM	–	Activity (Jurkat [1]): Active
COc1cc([C@@H]2c3cc4c(cc3[C@H](O)[C@H]3COC(=O)[C@H]23)OCO4)cc(OC)c1OC	–	–	Activity (Bos taurus [2]): Active
Cc1cc2c(c(=O)n1C)C(c1ccc(Cl)c(Cl)c1)C(C#N)=C(N)O2 (stereo not given)	18300 nM	–	Activity (Jurkat [1]): inactive
Cn1c(=O)c2c(c3ccccc31)OC(N)=C(C#N)C2c1cccc(F)c1 (stereo not given)	300 nM	1000 nM	–
COc1ccc(C2C(C#N)=C(N)Oc3c2c(=O)n(C)c2ccccc32)cc1Br (stereo not given)	410 nM	500 nM	–
COc1cc(C2C(C#N)=C(N)Oc3c2c(=O)n(C)c2ccccc32)ccc1O (stereo not given)	630 nM	500 nM	–
COc1ccc(CCn2c(C)cc3c(c2=O)C(c2cc(OC)c(OC)c(OC)c2)C(C#N)=C(N)O3)cc1OC (stereo not given)	22700 nM	–	Activity (Jurkat [1]): inactive
Cn1c(=O)c2c(c3ccccc31)OC(N)=C(C#N)C2c1ccncc1 (stereo not given)	> 50000 nM	32000 nM	–
COc1ccc(C2C(C#N)=C(N)Oc3c2c(=O)n(C)c2ccccc32)cc1O (stereo not given)	> 50000 nM	> 50000 nM	–
COc1cc(C2C(C#N)=C(N)Oc3c2c(=O)n(C)c2ccccc32)cc(OC)c1OC (stereo not given)	240 nM	1000 nM	–

Compound	GI50 (HeLa)	GI50 (MCF7)	other results
CCOc1c(Br)cc(C2C(C#N)=C(N)Oc3cc(C)n(C)c(=O)c32)cc1OC (stereo not given)	1100 nM	–	Activity (Jurkat [1]): Active
Cn1c(=O)c2c(c3ccccc31)OC(N)=C(C#N)C2c1ccccc1[N+](=O)[O-] (stereo not given)	5000 nM	3500 nM	–
Cn1c(=O)c2c(c3ccccc31)OC(N)=C(C#N)C2c1cccc([N+](=O)[O-])c1 (stereo not given)	320 nM	1100 nM	–
Cn1c(=O)c2c(c3ccccc31)OC(N)=C(C#N)C2c1ccccc1 (stereo not given)	390 nM	3380 nM	–
COc1cc(C2C(C#N)=C(N)Oc3c2c(=O)n(C)c2ccccc32)cc([N+](=O)[O-])c1O (stereo not given)	630 nM	710 nM	–
Cn1c(=O)c2c(c3ccccc31)OC(N)=C(C#N)C2c1ccc(F)c(Br)c1 (stereo not given)	270 nM	810 nM	–
Cc1cc2c(c(=O)n1C)C(c1ccc(N(C)C)c(Br)c1)C(C#N)=C(N)O2 (stereo not given)	330 nM	–	Activity (Jurkat [1]): Active
Cn1c(=O)c2c(c3ccccc31)OC(N)=C(C#N)C2c1cccnc1 (stereo not given)	2000 nM	> 50000 nM	–
Cn1c(=O)c2c(c3ccccc31)OC(N)=C(C#N)C2c1cccc(Cl)c1 (stereo not given)	150 nM	2200 nM	–
Cn1c(=O)c2c(c3ccccc31)OC(N)=C(C#N)C2c1ccco1 (stereo not given)	22000 nM	35000 nM	–
COc1cc(C2C(C#N)=C(N)Oc3cc(C)n(C)c(=O)c32)cc(Br)c1OC (stereo not given)	580 nM	–	Activity (Jurkat [1]): Active
Cn1c(=O)c2c(c3ccccc31)OC(N)=C(C#N)C2c1cc(Br)cc(Br)c1 (stereo not given)	77 nM	75 nM	–
Cn1c(=O)c2c(c3ccccc31)OC(N)=C(C#N)C2c1cc(Br)c(O)c(Br)c1 (stereo not given)	270 nM	430 nM	–
Cc1cc2c(c(=O)n1C)C(c1ccc(C(C)C)cc1)C(C#N)=C(N)O2 (stereo not given)	> 100000 nM	–	Activity (Jurkat [1]): inactive
Cn1c(=O)c2c(c3ccccc31)OC(N)=C(C#N)C2c1cncc(Br)c1 (stereo not given)	13 nM	15 nM	–
Cn1c(=O)c2c(c3ccccc31)OC(N)=C(C#N)C2c1cccc(Cl)c1Cl (stereo not given)	1800 nM	> 50000 nM	–
CC(=O)O[C@H]1C(=O)[C@@]2(C)[C@H]([C@H](OC(=O)c3ccccc3)[C@]3(O)C[C@H](OC(=O)[C@H](O)[C@@H](NC(=O)c4ccccc4)c4ccccc4)C(C)=C1C3(C)C)[C@]1(OC(C)=O)CO[C@@H]1C[C@@H]2O	–	–	Activity (Bos taurus [3]): Active; Activity (Jurkat [4]): Active
COc1cc(C2C(C#N)=C(N)Oc3cc(C)n(C)c(=O)c32)cc(OC)c1OC (stereo not given)	43300 nM	–	–
COc1cc(C2C(C#N)=C(N)Oc3c2c(=O)n(C)c2ccccc32)cc(Br)c1OC (stereo not given)	14 nM	380 nM	Activity (Jurkat [5]): Active; Activity (Jurkat [6]): Active; Activity (Jurkat [7]): 20%; Activity (Jurkat [8]): 28%; Activity (Bos taurus [2]): Active; Activity (Jurkat [9]): 49%
COc1cc(C2C(C#N)=C(N)Oc3c2c(=O)n(C)c2ccccc32)cc(Br)c1O (stereo not given)	47 nM	390 nM	Activity (Jurkat [5]): Active; Activity (Jurkat [6]): Active; Activity (Jurkat [7]): 27%; Activity (Jurkat [8]): 22%; Activity (Bos taurus [2]): Active; Activity (Jurkat [9]): 47%; Activity (Jurkat [10]): tde; Activity (Jurkat [11]): Active
